Measurements published in ChEMBL document CHEMBL1132870, “Solid-phase parallel synthesis of azarene pyrrolidinones as factor Xa inhibitors” (Bioorg Med Chem Lett, 2000).

target: T1, Coagulation factor X (Oryctolagus cuniculus) (UniProt O19045); assay: Compound was tested for its inhibitory activity against Coagulation factor X at a concentration of 0.3 uM
T1 sequence (whole entry): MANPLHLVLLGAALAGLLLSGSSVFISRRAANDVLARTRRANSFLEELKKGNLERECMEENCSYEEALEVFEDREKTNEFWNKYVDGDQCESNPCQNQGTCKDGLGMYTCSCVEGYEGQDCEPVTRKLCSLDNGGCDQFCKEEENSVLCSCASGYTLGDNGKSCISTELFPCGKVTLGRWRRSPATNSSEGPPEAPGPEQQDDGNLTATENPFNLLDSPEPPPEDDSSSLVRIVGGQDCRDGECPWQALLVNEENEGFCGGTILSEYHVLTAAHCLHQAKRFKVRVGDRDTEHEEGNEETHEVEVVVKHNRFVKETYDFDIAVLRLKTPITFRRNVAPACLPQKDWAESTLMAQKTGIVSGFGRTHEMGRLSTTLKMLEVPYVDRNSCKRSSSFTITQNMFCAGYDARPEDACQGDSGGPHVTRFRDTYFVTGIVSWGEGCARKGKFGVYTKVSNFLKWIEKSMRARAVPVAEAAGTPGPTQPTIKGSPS

Row | inhibition [%] | SMILES
1 | 58 | O=C1[C@@H](NS(=O)(=O)c2cc3ncccc3s2)CCN1Cc1cc2[nH]cccc-2n1
2 | 53 | O=C1[C@@H](NS(=O)(=O)c2ccc(-c3ccc(Cl)s3)s2)CCN1Cc1cc2cc[nH]cc-2n1

target: T1, Coagulation factor X (Oryctolagus cuniculus); assay: Inhibitory activity against coagulation factor X at a concentration of 1 uM
In short: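 Triplicate screen. DMSO stocks were diluted to 1 µM final inhibitor in 0.05 M Tris, 0.15 M NaCl, 0.1% PEG-8000, pH 7.5. Incubated 30 min at rt with 1 nM fXa, then 200 µM Spectrozyme chromogenic substrate added. Initial rates read at 405 nm over 5 min in kinetic mode; % inhibition reported.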

Row | SMILES | inhibition [%]
3 | O=C1[C@@H](NS(=O)(=O)c2ccc(-c3ccncc3)s2)CCN1Cc1cc2[nH]cccc-2n1 | 35
4 | Cc1c(S(=O)(=O)N[C@H]2CCN(Cc3cc4[nH]cccc-4n3)C2=O)sc2ccc(Cl)cc12 | 40
5 | O=C1[C@@H](NS(=O)(=O)c2nc3cc(Cl)ccc3[nH]2)CCN1Cc1cc2c[nH]ccc-2n1 | 31
6 | O=C1[C@@H](NS(=O)(=O)c2cc3cccnc3s2)CCN1CCNc1ccncc1 | 23
7 | O=C1[C@@H](NS(=O)(=O)c2ccc(-c3ccncc3)s2)CCN1Cc1cc2cc[nH]cc-2n1 | 50
8 | O=C1[C@@H](NS(=O)(=O)c2cc3ccnc(Cl)c3s2)CCN1CCNc1ccncc1 | 23
9 | O=C1[C@@H](NS(=O)(=O)c2cc3ccc(Cl)nc3s2)CCN1Cc1cc2[nH]cccc-2n1 | 23
10 | CC(C)(C)c1ccc(S(=O)(=O)N[C@H]2CCN(Cc3cc4c[nH]ccc-4n3)C2=O)cc1 | 14
11 | O=C1[C@@H](NS(=O)(=O)c2ccc(-c3ccncc3)s2)CCN1CCNc1ccncc1 | 41
12 | CC(C)(C)c1ccc(S(=O)(=O)N[C@H]2CCN(CCNc3ccncc3)C2=O)cc1 | 14
13 | CC(C)(C)c1ccc(S(=O)(=O)N[C@H]2CCN(Cc3cc4cc[nH]cc-4n3)C2=O)cc1 | 57
14 | O=C1[C@@H](NS(=O)(=O)c2ccc(-c3ccc(Cl)s3)s2)CCN1Cc1cc2[nH]cccc-2n1 | 42
15 | O=C1[C@@H](NS(=O)(=O)c2ccc(-c3ccccn3)s2)CCN1CCNc1ccncc1 | 18
16 | O=C1[C@@H](NS(=O)(=O)c2cc3ccc(Cl)nc3s2)CCN1Cc1cc2cc[nH]cc-2n1 | 50
17 | O=C1[C@@H](NS(=O)(=O)c2ccc(-c3ccon3)s2)CCN1Cc1cc2[nH]cccc-2n1 | 31
18 | O=C1[C@@H](NS(=O)(=O)c2nc3cc(Cl)ccc3[nH]2)CCN1CCNc1ccncc1 | 29
19 | O=C1[C@@H](NS(=O)(=O)c2cc3c(Cl)nccc3s2)CCN1CCNc1ccncc1 | 39
20 | CC(C)(C)c1ccc(S(=O)(=O)N[C@H]2CCN(Cc3cc4[nH]cccc-4n3)C2=O)cc1 | 22
21 | O=C1[C@@H](NS(=O)(=O)c2ccc(-c3ccon3)s2)CCN1CCNc1ccncc1 | 22
22 | O=C1[C@@H](NS(=O)(=O)c2nc3cc(Cl)ccc3[nH]2)CCN1Cc1cc2[nH]cccc-2n1 | 14
23 | O=C1[C@@H](NS(=O)(=O)c2ccc(-c3ccccn3)s2)CCN1Cc1cc2[nH]cccc-2n1 | 8
24 | O=C1[C@@H](NS(=O)(=O)c2cc3ccnc(Cl)c3s2)CCN1Cc1cc2[nH]cccc-2n1 | 45
25 | Cc1c(S(=O)(=O)N[C@H]2CCN(Cc3cc4c[nH]ccc-4n3)C2=O)sc2ccc(Cl)cc12 | 37
26 | O=C1[C@@H](NS(=O)(=O)c2nc3cc(Cl)ccc3[nH]2)CCN1Cc1cc2cc[nH]cc-2n1 | 21

Other lines, results leading:

Row | inhibition [%] | SMILES
27 | 58 | O=C1[C@@H](NS(=O)(=O)c2cc3nc(Cl)ccc3s2)CCN1Cc1cc2c[nH]ccc-2n1
28 | 44 | O=C1[C@@H](NS(=O)(=O)c2cc3cccnc3s2)CCN1Cc1cc2[nH]cccc-2n1
29 | 35 | O=C1[C@@H](NS(=O)(=O)c2cc3c(Cl)nccc3s2)CCN1Cc1cc2c[nH]ccc-2n1
30 | 61 | O=C1[C@@H](NS(=O)(=O)c2cc3ncccc3s2)CCN1Cc1cc2c[nH]ccc-2n1
31 | 17 | O=C1[C@@H](NS(=O)(=O)c2ccc(-c3ccccn3)s2)CCN1Cc1cc2cc[nH]cc-2n1
32 | 11 | O=C1[C@@H](NS(=O)(=O)c2ccc(-c3ccccn3)s2)CCN1Cc1cc2c[nH]ccc-2n1
33 | 25 | O=C1[C@@H](NS(=O)(=O)c2cc3ccnc(Cl)c3s2)CCN1Cc1cc2c[nH]ccc-2n1
34 | 49 | O=C1[C@@H](NS(=O)(=O)c2ccc(-c3ccon3)s2)CCN1Cc1cc2cc[nH]cc-2n1
35 | 21 | O=C1[C@@H](NS(=O)(=O)c2ccc(-c3ccncc3)s2)CCN1Cc1cc2c[nH]ccc-2n1
36 | 17 | O=C1[C@@H](NS(=O)(=O)c2ccc(-c3ccon3)s2)CCN1Cc1cc2c[nH]ccc-2n1
37 | 51 | O=C1[C@@H](NS(=O)(=O)c2cc3ccc(Cl)nc3s2)CCN1Cc1cc2c[nH]ccc-2n1
38 | 18 | O=C1[C@@H](NS(=O)(=O)c2cc3cccnc3s2)CCN1Cc1cc2c[nH]ccc-2n1

target: T1, Coagulation factor X (Oryctolagus cuniculus); assay: Compound was tested for its inhibitory activity against Coagulation factor X at a concentration of 0.4 uM

Row | inhibition [%] | SMILES
39 | 50 | O=C1[C@@H](NS(=O)(=O)c2cc3nc(Cl)ccc3s2)CCN1CCNc1ccncc1

target: T1, Coagulation factor X (Oryctolagus cuniculus); assay: Compound was tested for its inhibitory activity against Coagulation factor X at a concentration of 0.2 uM

Row | inhibition [%] | SMILES
40 | 52 | O=C1[C@@H](NS(=O)(=O)c2cc3c(Cl)nccc3s2)CCN1Cc1cc2cc[nH]cc-2n1

target: T1, Coagulation factor X (Oryctolagus cuniculus); assay: Compound was tested for its inhibitory activity against Coagulation factor X at a concentration of 0.7 uM

Row | inhibition [%] | SMILES
41 | 50 | O=C1[C@@H](NS(=O)(=O)c2cc3ncccc3s2)CCN1CCNc1ccncc1

target: T1, Coagulation factor X (Oryctolagus cuniculus); assay: Compound was tested for its inhibitory activity against Coagulation factor X at a concentration of 0.1 uM

Row | SMILES | inhibition [%]
42 | O=C1[C@@H](NS(=O)(=O)c2cc3ccc(Cl)cc3s2)CCN1CCNc1ccncc1 | 57
43 | O=C1[C@@H](NS(=O)(=O)c2ccc(-c3ccc(Cl)s3)s2)CCN1CCNc1ccncc1 | 77
44 | O=C1[C@@H](NS(=O)(=O)c2cc3ccc(Cl)nc3s2)CCN1CCNc1ccncc1 | 53

The next lines start with the values.

Row | inhibition [%] | SMILES
45 | 50 | O=C1[C@@H](NS(=O)(=O)c2cc3ccc(Cl)cc3s2)CCN1Cc1cc2cc[nH]cc-2n1
46 | 52 | O=C1[C@@H](NS(=O)(=O)c2cc3ncccc3s2)CCN1Cc1cc2cc[nH]cc-2n1
47 | 62 | O=C1[C@@H](NS(=O)(=O)c2ccc(-c3ccc(Cl)s3)s2)CCN1Cc1cc2c[nH]ccc-2n1

target: T1, Coagulation factor X (Oryctolagus cuniculus); assay: Compound was tested for its inhibitory activity against Coagulation factor X at a concentration of 0.5 uM

Row | SMILES | inhibition [%]
48 | O=C1[C@@H](NS(=O)(=O)c2cc3ccc(Cl)cc3s2)CCN1Cc1cc2[nH]cccc-2n1 | 64
49 | Cc1c(S(=O)(=O)N[C@H]2CCN(CCNc3ccncc3)C2=O)sc2cc(Cl)ccc12 | 47
50 | O=C1[C@@H](NS(=O)(=O)c2cc3nc(Cl)ccc3s2)CCN1Cc1cc2[nH]cccc-2n1 | 48
51 | O=C1[C@@H](NS(=O)(=O)c2cc3c(Cl)nccc3s2)CCN1Cc1cc2[nH]cccc-2n1 | 50

The next lines start with the values.

Row | inhibition [%] | SMILES
52 | 53 | O=C1[C@@H](NS(=O)(=O)c2cc3ccc(Cl)cc3s2)CCN1Cc1cc2c[nH]ccc-2n1
53 | 43 | O=C1[C@@H](NS(=O)(=O)c2cc3cccnc3s2)CCN1Cc1cc2cc[nH]cc-2n1
54 | 48 | O=C1[C@@H](NS(=O)(=O)c2cc3ccnc(Cl)c3s2)CCN1Cc1cc2cc[nH]cc-2n1
